SUMO1-SIM PPI – modulators of human SUMO1-mediated protein-protein interactions; SUMO1 binding to a labelled peptide, TR-FRET, 1 h; inhibition, % at 20 µM; 0.33% of 360,000 active; P63165; in the data active = inhibition above about 37%
Target sequence (P63165 whole entry, looked up): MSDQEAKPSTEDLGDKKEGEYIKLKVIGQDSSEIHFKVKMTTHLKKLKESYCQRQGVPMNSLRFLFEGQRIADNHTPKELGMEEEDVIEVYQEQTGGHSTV
STEP inh – blocks human striatal-enriched tyrosine phosphatase. P54829. 0.25% of 360,000 active. AID 588621. inhibition, % at 20 µM. recombinant STEP, OMFP fluorogenic substrate, fluorescence;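 active = inhibition at 20 µM, scaled per plate between control wells, above about 37%, limit read from the data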
Target sequence (P54829 whole entry, looked up): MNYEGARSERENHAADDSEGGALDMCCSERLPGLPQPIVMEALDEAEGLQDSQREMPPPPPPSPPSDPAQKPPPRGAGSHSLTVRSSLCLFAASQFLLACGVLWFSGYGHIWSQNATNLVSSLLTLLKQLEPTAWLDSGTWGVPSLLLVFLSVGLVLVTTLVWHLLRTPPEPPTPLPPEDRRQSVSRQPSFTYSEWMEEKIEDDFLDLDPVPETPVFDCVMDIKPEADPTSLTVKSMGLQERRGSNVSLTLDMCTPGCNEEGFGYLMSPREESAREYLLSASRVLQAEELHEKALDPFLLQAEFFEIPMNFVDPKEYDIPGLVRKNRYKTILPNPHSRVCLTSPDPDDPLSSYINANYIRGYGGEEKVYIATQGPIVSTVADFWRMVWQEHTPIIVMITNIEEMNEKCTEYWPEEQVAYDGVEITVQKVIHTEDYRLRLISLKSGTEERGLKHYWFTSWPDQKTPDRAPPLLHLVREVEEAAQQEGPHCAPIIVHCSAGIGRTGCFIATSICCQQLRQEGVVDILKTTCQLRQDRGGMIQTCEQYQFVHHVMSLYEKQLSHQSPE
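System: isolated STEP enzyme; schedule: 20 min enzyme reaction at room temperature, protected from light; medium: Bis-Tris buffer pH 6.0, 2.5 mM DTT, 0.005% Tween 20; signal: fluorescence, 480/540 nm; dosing: single compound dose of 20 µM, 1% DMSO final; also added: OMFP substrate, 25 µM final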
LMPTP block – blocks human LMPTP phosphatase | P24666 | recombinant LMPTP-A, OMFP fluorogenic substrate, fluorescence intensity | inhibition, % at 20 µM | 0.22% of 360,000 active | AID 651560;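 active = compounds that cut the enzyme signal by at least half of the control window in the single-dose screen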
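Assay system: LMPTP-A phosphatase enzyme | Input: 0.625 nM enzyme | Also added: Fluorogenic phosphatase substrate OMFP at 400 µM final | Compound dosing: One test concentration per compound, 20 µM, with 3% DMSO overall | Schedule: 50 min enzyme reaction at room temperature, protected from light | Signal: Fluorescence intensity | Benchmarks: no-enzyme and uninhibited controls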
FAS-TE inh – inhibitors of human fatty acid synthase thioesterase domain. recombinant FAS-TE, OMFH fluorogenic substrate, fluorescence endpoint. P49327. inhibition, % at 15 µM. 0.67% of 360,000 active;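 active = compounds whose normalised, plate-corrected inhibition of enzyme fluorescence in the single-dose primary screen is 50% or more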
Scp-1 inhibitor – blocks human Scp-1 phosphatase activity | inhibition, % at 20 µM | Q9GZU7 | Recombinant Scp1, phosphopeptide, malachite green phosphate absorbance | AID 493091 | 0.88% of 340,000 active;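 active = inhibition above about 50% at 20 µM, limit read from the data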
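System: truncated SCP-1 phosphatase (76-261aa); medium: Tris acetate buffer pH 5.5 with MgCl2 and Tween-20; incubation: 45 min room-temperature reaction, 5 min colour, 30 min stabiliser; compound: single 20 µM dose, 1% DMSO; reagent: Phosphorylated 17-residue peptide substrate; read-out: % inhibition at 20 µM; technique: colorimetric free-phosphate detection, absorbance 630 nm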
FAS-TE inh conf – confirmation of human fatty acid synthase thioesterase inhibitors. shares compounds with FAS-TE inh. recombinant FAS-TE, OMFH fluorogenic substrate, fluorescence. inhibition, % at 15 µM. 45% of 2,300 active. AID 624325;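 active = compounds inhibiting the enzyme by at least 50% at 15 µM in any one of the replicates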
Each line names hits and unclear results; the compound was inactive in the other large screens (follow-up assays come after a bar, where shown). Most compounds without a hit are left out; they make up all but 1.9% or so of the library.

COCCNC(=O)CN(C(=O)CCC(=O)Nc1ccccn1)c1ccc(C)cc1C	none
CCCCOc1ccc(-c2nnc(-c3ccncc3)o2)cc1	none
CC1(C(=O)NS(=O)(=O)c2ccc(Cl)cc2)CCN1C(=O)C1(c2ccc(Cl)cc2)CCC1 (configuration not stated)	none (no result: Scp-1 inhibitor)
CCNC(=O)CC1C(=O)N(c2ccc(C)cc2)C(=O)N1CCc1sccc1C (configuration not stated)	none
Cc1ccc2c(c1)[C@H]1[C@H](CO2)[C@H](c2ccccc2)[C@]2(C)C(=O)Nc3ccccc3C(=O)N12	FAS-TE inh 53.2 | FAS-TE inh conf inactive
COC(=O)[C@]12CCCCC=C1N(CCc1ccc(OC)c(OC)c1)C(=O)[C@H](CC(=O)NCCCCc1ccccc1)C2	none (no result: STEP inh, FAS-TE inh, Scp-1 inhibitor)
CCN(CC)c1ccc(N=Nc2nn(C)c(C)c2[N+](=O)[O-])cc1	none
N=C1/C(=C\c2ccc(SCc3ccccc3)o2)C(=O)N=C2SC(CC(=O)N3CCOCC3)=NN12	none
Cn1c(=O)c(C#N)c(-c2ccc(F)cc2)c2cc(C(=O)c3cc(Cl)cc(Cl)c3O)cnc21	FAS-TE inh 54 | FAS-TE inh conf inactive
CN(CC(=O)Nc1cccc(F)c1)C(=O)CSc1ccccc1F	none
Cc1cccc(C)c1NC(=O)C1(C)CN(S(C)(=O)=O)CC(=O)N1CCc1c[nH]c2ccccc12 (configuration not stated)	none (no result: STEP inh, FAS-TE inh, Scp-1 inhibitor)
Oc1ccc(Cl)cc1Sc1cc(Cl)ccc1O	FAS-TE inh 88 | FAS-TE inh conf 98
COc1ccc(NC(=O)/C(C#N)=C/c2c(C)nn(-c3ccc(F)cc3)c2Cl)cc1OC	FAS-TE inh 56 | FAS-TE inh conf inactive
Cc1cc(N2CCN(C(C(=O)NC3CCCC3)c3ccc(F)cc3)CC2)c2ccccc2n1 (configuration not stated)	none (no result: STEP inh, FAS-TE inh, Scp-1 inhibitor)
CN1CCN(c2nc3c(c(=O)[nH]c(=O)n3C)n2Cc2ccc(Cl)cc2)CC1	none
Cc1ccc([C@H]2N[C@]3(CCCN(Cc4ccccc4)C3=O)[C@H]3C(=O)N(C)C(=O)[C@@H]23)cc1	none (no result: Scp-1 inhibitor)
OC1(c2ccccc2Cl)NN=C2CCCCCN21 (configuration not stated)	none
CCCCCC1CC(CC(=O)Nc2ccc([N+](=O)[O-])cc2)C(=O)O1 (configuration not stated)	FAS-TE inh 53.6 | FAS-TE inh conf 57.0
O=C(CSc1nnc(-c2ccco2)c(-c2ccco2)n1)c1ccccc1	none
C[C@]12C(=O)N(c3cccc(Cl)c3)C(=O)N1[C@@H]1c3ccccc3OC[C@@H]1[C@H]2c1ccccc1	FAS-TE inh 57.9 | FAS-TE inh conf inactive
COc1ccc(C2(CNC(=O)c3cccc([N+](=O)[O-])c3)CCCCC2)cc1OC	FAS-TE inh 51.1 | FAS-TE inh conf 69.8
O=C(N/N=C/c1cc([N+](=O)[O-])cc([N+](=O)[O-])c1O)C(O)(c1ccccc1)c1ccccc1	FAS-TE inh 51.5 | FAS-TE inh conf 61.0
CCOC(=O)[C@@H]1[C@H]2COc3ccccc3[C@H]2N2C(=O)N(c3ccc(Br)cc3)C(=O)[C@]12C	none
Cc1ccc2ncccc2c1	none
C[C@]12C(=O)N(c3ccccc3)C(=O)N1[C@@H]1c3ccccc3OC[C@@H]1[C@H]2c1ccccc1	none
C=C1C2=C(C(=O)N1OC)[C@@H](O)[C@@](C)(O)[C@@H](CCCCC)O2	none (no result: Scp-1 inhibitor)
CN(C)S(=O)(=O)c1ccc(N2C(=O)CC2(/C=C/c2ccccc2)C(=O)NC2CCCC2)cc1 (configuration not stated)	FAS-TE inh 60 | FAS-TE inh conf inactive
COc1ccccc1NS(=O)(=O)c1cc(NC(=O)c2ccc3ccccc3n2)ccc1Cl	FAS-TE inh 65.4 | FAS-TE inh conf inactive
CCC(=O)OCCNc1cc(Sc2nc3ccccc3s2)c2nonc2c1[N+](=O)[O-]	FAS-TE inh 83 | FAS-TE inh conf inactive
O=Cc1ccc(-c2cccs2)s1	none
Cn1c(=O)c2cc(NC(=O)NCCc3ccccc3)ccc2n1Cc1ccc(F)cc1	none (no result: Scp-1 inhibitor)
C#CCN(C[C@H]1[C@H](OC(=O)NCc2ccc(OC)c(OC)c2)[C@H](OC(=O)NCc2ccc(OC)c(OC)c2)C[C@H]2C(=O)N(c3ccccc3)C(=O)[C@@H]12)S(=O)(=O)c1ccc(C)cc1	FAS-TE inh 71 (no result: Scp-1 inhibitor) | FAS-TE inh conf inactive
COc1ccc([C@@H]2[C@@H]3C(=O)N(C(C)(C)C)C(=O)[C@@H]3[C@]3(Cc4ccc(Cl)cc4)C(=O)N(c4cccc(F)c4)C(=O)N23)cc1	FAS-TE inh 72 | FAS-TE inh conf inactive
C[C@]12C(=O)N(c3cccc(F)c3)C(=O)N1[C@@H]1c3ccccc3OC[C@@H]1[C@H]2c1ccccc1	none
CCOC(=O)N1CCC(N(CCN(C)C)C(=S)Nc2cccc(C)c2)CC1	none
Cc1cc(Br)ccc1NC(=O)C(C)c1ccc([N+](=O)[O-])cc1 (configuration not stated)	FAS-TE inh 55.6 | FAS-TE inh conf 51.4
COc1ccc(C(=O)N/N=C\C(C)=C\c2ccccc2)cc1OC	none
O=C(Nc1cccc(C(F)(F)F)c1)c1cc2ncc(Br)cn2n1	none
Cc1ccc2c(c1)NC(=O)[C@@]1(C)[C@@H](c3ccccc3)[C@H]3COc4ccccc4[C@@H]3N1C2=O	FAS-TE inh 67.8 | FAS-TE inh conf inactive
Cc1ccc(CNc2nc(C)c(C(=O)N(C)C)s2)cc1	none
O=C(Nc1ccc(Cl)cc1)C(Cl)C(=O)c1ccccc1 (configuration not stated)	FAS-TE inh 77.0 | FAS-TE inh conf 86.9
COc1ccc(C(=O)O)cc1NC(=S)NC(=O)c1ccc(-c2ccc(Cl)cc2)o1	FAS-TE inh 58.3 | FAS-TE inh conf 66.4
O=[N+]([O-])c1c(NCCO)cc(N2CCCCCC2)c2nonc12	none
Cc1ccc(S(=O)(=O)N2[C@@H](c3ccc(C(C)(C)C)cc3)C(C(=O)O)=CC[C@H]2c2ccc(Cl)c(Cl)c2)cc1	SUMO1-SIM PPI 43, FAS-TE inh 55 | FAS-TE inh conf inactive
O=C(O)CN1C(=O)C(=O)N(Cc2ccc(C(F)(F)F)cc2)C1=O	none
COc1ccc(NC(=O)c2cccs2)cc1	none
COc1ccc(C2=NOC(COc3ccc([N+](=O)[O-])cc3)C2)cc1 (configuration not stated)	FAS-TE inh 54 | FAS-TE inh conf inactive

Screens deposited in PubChem BioAssay by Sanford-Burnham Center for Chemical Genomics.
